Assay results as given in ChEMBL document CHEMBL1221389, “Fluorescent schweinfurthin B and F analogs with anti-proliferative activity” (2010).
The source made the active and inactive calls. No cut-off for these calls is given here.

Experiments:
A549 = assay: Cytotoxicity against human A549 cells after 44 hrs by MTT assay; format: functional; details: A549, 44 h, read-out: ED50 (the source's name)
How it was run: (§1)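 Exposure to compound lasted 44 h. SF-295 cells were kept in RPMI 1640 and A549 cells in F-12, each with 10% FBS, antibiotics and L-glutamine, at 37 °C and 5% CO2. Medium was then replaced with MTT-containing medium (phenol red-free RPMI for SF-295, F-12 for A549) up to 48 h total. Cells were solubilized overnight at room temperature in HCl/Triton X-100/isopropanol stop solution, and absorbance was read at 540 and 650 nm. ED50 was derived from the dose-response.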

SF-295 [1] = assay: Cytotoxicity against human SF295 cells after 44 hrs by MTT assay; format: functional; details: SF-295, 44 h, read-out: ED50 (the source's name); how it was run: as §1
SF-295 [2] = assay: Cellular uptake in human SF295 cells assessed as perinuclear localization at 500 nM after 24 hrs by fluorescence microscopy; format: functional, cell-based
How it was run: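 SF-295 glioma cells, from NCI, grown in RPMI 1640 with 10% FBS, amphotericin B, penicillin/streptomycin and L-glutamine at 37 °C, 5% CO2. Plated on coverslips and exposed to compound at 500 nM for 24 h at about 45% confluency. Then washed three times in PBS, fixed in 4% formaldehyde for 15 min, nuclei stained with DAPI, and compound fluorescence imaged.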

COc1cc(/C=C/c2cc3c(c(OC)c2)O[C@]2(C)C[C@@H](O)[C@@H](O)C(C)(C)[C@H]2C3)cc(O)c1/C=C/c1ccc([N+](=O)[O-])cc1
EC50 (A549): 700 nM | EC50 (SF-295 [1]): 40 nM

COc1cc(/C=C/c2cc3c(c(OC)c2)O[C@]2(C)CC[C@@H](O)C(C)(C)[C@H]2C3)cc(O)c1/C=C/c1ccc([N+](=O)[O-])cc1
Activity (SF-295 [2]): Active | EC50 (A549): 2700 nM | EC50 (SF-295 [1]): 100 nM

COc1cc(/C=C/c2cc3c(c(OC)c2)O[C@]2(C)C[C@@H](O)[C@@H](O)C(C)(C)[C@H]2C3)cc(O)c1/C=C/c1ccc(N)cc1
EC50 (A549): 3200 nM | EC50 (SF-295 [1]): 20 nM

COc1ccc(/C=C/c2cc(O)c(/C=C/c3ccc([N+](=O)[O-])cc3)c(OC)c2)cc1OC
EC50 (A549): > 10000 nM | EC50 (SF-295 [1]): > 1000 nM

COc1ccc(/C=C/c2cc(O)c(/C=C/c3ccc(N)cc3)c(OC)c2)cc1OC
EC50 (A549): > 10000 nM | EC50 (SF-295 [1]): > 1000 nM

COc1cc(/C=C/c2cc3c(c(OC)c2)O[C@]2(C)CC[C@@H](O)C(C)(C)[C@H]2C3)cc(O)c1/C=C/c1ccc(N)cc1
EC50 (A549): 3000 nM | EC50 (SF-295 [1]): 400 nM

COc1cc(/C=C/c2cc(O)c(/C=C/c3ccc([N+](=O)[O-])cc3)c(O)c2)cc2c1O[C@]1(C)CC[C@@H](O)C(C)(C)[C@H]1C2
EC50 (A549): 800 nM | EC50 (SF-295 [1]): 50 nM
